From PubChem
This is a sample that favours compounds with a hit; in the whole collection about 6.9% have one here.
Calb biofilm kill = kills Candida albicans biofilms; C. albicans biofilm + clotrimazole, Alamar Blue; inhibition, % at 6 µM; actives 0.14% (n = 85,000); AID 834;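 active = inhibition above 20%; inactive = inhibition below 20%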;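 note: preformed 24 hr biofilms exposed to compound for 48 hr; 0% = biofilm without compound and 100% = blank killed by clotrimazole plus chlorhexidine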
PTK2B oligo ant = blocks oligomerization of human Pyk2 in cells | Q14289 | Q293 cells, Pyk2 FERM NanoBiT luminescence; stronger effect = lower value | z-score (the deposit names both 25 µM and 10 µM) | actives 0.83% (n = 99,000) | AID 1347419;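 active = Z-score of -3 or lower, scaled per plate to the spread of control and sample wells; inactive = z-score above -3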;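 note: negative z-score means lost luminescence so less FERM oligomerization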
Ecoli tolC = blocks growth of E. coli BW25113 tolC mutant; OD615; growth inhibition, % at 10 µM (by protocol); actives 2.2% (n = 65,000); AID 573;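 active = growth inhibition at or above a cutoff equal to the mean over every tested compound plus 3 SD, cut at about 60% in these data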;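 note: growth measured after 20 h incubation at 37 °C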
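Test system: E. coli BW25113 ΔtolC::kan bacteria; incubation: 37 °C, 20 h exposure; medium: LB broth supplemented with 50 µg/mL kanamycin; read-out basis: percent growth inhibition; signal: A615 absorbance measurement; compound: 10 µM final, single dose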
PostGolgi yeast = growth inhibition of a yeast mutant, post-Golgi transport screen; inhibition, % at 10 µM; post-Golgi transport phenotypic cell assay; actives 0.9% (n = 98,000);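 note: yeast cells grown in 1536-well plates; yeast grown about 18 h at 30C before absorbance read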
FAK inh = inhibitors of human focal adhesion kinase; inhibition, %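 (tested at 7 µM)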; Q05397; biochemical FAK kinase activity assay; AID 727; actives 0.84% (n = 97,000); in the data active = inhibition above about 19%;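 note: 0% = DMSO and 100% = reference compound high control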
PostGolgi ctrl = yeast control strain growth, post-Golgi counter-screen. efflux-deficient yeast background strain, growth absorbance A615, 16 h. inhibition, % at 10 µM. actives 5% (n = 98,000)
* marks the source's active call; other numbers are inactive results; x = no result shown. Cut-off read from the data, not from the text of the source, unless noted: active = inhibition above about 30%; inactive = the rest.

SMILES	Calb biofilm kill	PTK2B oligo ant	Ecoli tolC	PostGolgi yeast	FAK inh	PostGolgi ctrl
CCN1CCN(Cc2nc3c(c(=O)n(C)c(=O)n3C)n2Cc2ccccc2Cl)CC1	-4	x	-3	3	-3	31*
CCCOC(=O)c1ccc(Oc2cn[nH]c2-c2ccc(OC)cc2O)cc1	9	-1.3	95*	6	1	43*
COc1ccc(S(=O)(=O)N2CCN(Cc3ccc4c(c3)OCO4)CC2)c2ccccc12	13	x	25	-7	0	35*
Cc1ccc(Nc2cc(=O)oc3ccccc23)c(C)c1	x	-2.7	x	18	-1	44*
O=S(=O)(c1ccc(Br)s1)N1CCN(c2ncccn2)CC1	8	-0.88	x	-1	-2	8
CC(CCc1ccccc1)NC(=O)CN1CCN(Cc2ccccc2)C1=O (centres undefined)	1	-0.56	-9	0	-7	33*
CN(c1ccc(C(=O)NCc2ccncc2)cc1)S(C)(=O)=O	1	0.75	-16	-3	-2	17
Cc1noc(C)c1C(=O)OCC(=O)c1c[nH]c2ccccc12	5	-0.55	16	1	1	17
O=C(c1ccc(F)cc1)N1CCN(c2ccc([N+](=O)[O-])c(N3CCCCC3)c2)CC1	x	-0.91	x	-7	3	13
c1ccc(CCn2nnnc2C(c2cccnc2)N2CCN(c3nc4ccccc4s3)CC2)cc1 (centres undefined)	x	-3*	8	43*	1	15
Cc1ccc(S(=O)(=O)Nc2cccnc2)cc1	-1	-0.13	x	-3	-16	5
CCOC(=O)C1=NNC(C(=O)c2ccccc2)C1c1ccc(OC)cc1 (centres undefined)	4	-2.3	x	x	-2	x
Cc1cc2ccccc2n1CCNC(=O)Cc1cccc2ccccc12	7	x	x	1	1	6
Cc1ccc(OCC(=O)N(Cc2ccc(N(C)C)cc2)C2CCS(=O)(=O)C2)cc1 (centres undefined)	4	0.63	-5	-1	-1	-7
COc1ccc(-c2cc(C3CCN(c4cc(Cl)nc(N)n4)CC3)[nH]n2)cc1	x	-0.72	x	-5	6	42*
COc1ccc(S(=O)(=O)N2CCN(C(=O)COc3ccc4c(C)cc(=O)oc4c3)CC2)cc1	0	x	-4	5	-4	30*
CC(=O)Oc1c(Cl)cc(Cl)cc1/C=C/c1ccc2ccccc2n1	x	-2.8	x	-5	-2	54*
CCC(=O)NC(Nc1sc2c(c1C(=O)OC)CCC2)C(Cl)(Cl)Cl (centres undefined)	x	-0.5	x	x	x	x
O=C(Cc1ccc(Cl)cc1)Nc1ccc(-c2nnc(-c3ccco3)o2)cc1	5	-0.39	11	31*	11	9
COc1ccc(/C=C/c2ccncc2)c2ccccc12	-1	-0.92	x	-1	2	43*
Cc1ccc(S(=O)(=O)N(Cc2ccccc2)Cc2ccco2)cc1	x	-0.84	64*	-2	2	10
COc1ccc(O)c(-c2[nH]ncc2C(=O)c2ccccc2C)c1	1	-2.2	3	20	-3	7
CCOC(=O)Cc1c(C)nc2c(-c3cccc(Br)c3)c[nH]n2c1=O	8	0.84	100*	11	x	23
CCc1nc2scc(-c3cccs3)c2c(=O)o1	3	-0.47	x	x	-1	x
O=C(OCCCN1C(=O)c2ccccc2C1=O)c1ccco1	-3	0.04	-28	2	3	5
SMILES	Calb biofilm kill	PTK2B oligo ant	Ecoli tolC	PostGolgi yeast	FAK inh	PostGolgi ctrl
CCCCOc1[nH]c2nc(-c3ccco3)n(Cc3ccco3)c(=N)c2c1C#N	0	0.12	78*	7	3	17
CCN(CC(=O)NC(c1ccccc1)c1ccccc1)Cc1nc2ccccc2c(=O)[nH]1	-7	-0.6	x	-8	2	6
CN(C)c1ccc(C(=S)N2CCOCC2)cc1Br	x	0	4	13	-8	5
CC(C)n1c(C(=O)OCC(=O)NCc2ccc3c(c2)OCO3)cc2occc21	6	2.5	64*	-5	x	13
Cc1ccc(-c2nnn(CC(=O)N(Cc3ccco3)C(C(=O)NC(C)(C)C)c3cccs3)n2)o1 (centres undefined)	4	-0.19	74*	0	-2	11
CCC(=O)Nc1cc(C(=O)OCC(=O)c2ccc(Cl)cc2Cl)ccc1C	x	-0.82	x	-6	9	10
COc1ccc2nc(SCC(=O)Nc3ccc(S(=O)(=O)N4CCCC4)cc3)c(C#N)cc2c1	6	-1.9	5	12	-7	33*
CCSC1=C(C#N)C(c2ccc(Cl)cc2)C2=C(CCCC2=O)N1 (centres undefined)	3	-1.8	96*	-5	8	5
